Here are results for 18 molecules from ChEMBL document CHEMBL1133084, “Synthesis of novel 3,7-substituted-2-(3',4'-dihydroxyphenyl)flavones with improved antioxidant activity” (J Med Chem, 2000).

For the first assay, the species on record is Rattus norvegicus. Description: Inhibitory effect on the oxidative degradation of membrane lipids (lipid peroxidation assay) in microsomes of rat. It is filed as functional. Put shortly: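 Liver microsomes from male Wistar rats (200–220 g), washed in 50 mM Tris-HCl pH 7.4 and heat-inactivated at 100 °C ≥2 min, then diluted to 1.5 mg/mL. Peroxidation started with 10 μM FeSO4; final DMSO ≤2.5%. TBA-reactive substances sampled at 0–60 min and absorbance read at 535-600 nm after heating. IC50 interpolated from % inhibition at several concentrations; mean ± SEM, n = 3-5.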
For the molecule `O=c1c(OCCO)c(-c2ccc(O)c(O)c2)oc2ccccc12`, the concentration for half-maximal inhibition (IC50) (as a rule, the midpoint of a concentration-inhibition curve) turned out to be 600 nM.

Take `O=c1c(O)c(-c2ccc(O)c(O)c2)oc2cc(O)ccc12` [FISETIN]: half-maximal inhibition (IC50) required 200 nM. Compared with the last molecule, the IC50 is about 3-fold lower.

As to `C[N+](C)(C)CCCOc1ccc2c(=O)cc(-c3ccc(O)c(O)c3)oc2c1`, half-maximal inhibition (IC50) required 37300 nM.

Regarding `O=C(O)COc1c(-c2ccc(O)c(O)c2)oc2ccccc2c1=O`, the IC50 was determined as 6500 nM.

The molecule `COc1ccc2c(=O)cc(-c3ccc(O)c(O)c3)oc2c1` displayed a concentration for half-maximal inhibition (IC50) of 2500 nM. Compared with the last molecule, the IC50 is about 2.6-fold lower.

`O=c1cc(-c2ccc(O)c(O)c2)oc2cc(OCCO)ccc12` displayed an IC50 of 16400 nM.

With `CN(C)CCCOc1ccc2c(=O)cc(-c3ccc(O)c(O)c3)oc2c1`, 8100 nM corresponded to half-maximal inhibition (IC50).

`O=c1c(O)c(-c2ccc(O)c(O)c2)oc2cc(OCCO)ccc12` came in with a half-inhibitory concentration (IC50) of 13800 nM.

For `O=c1c(OCCO)c(-c2ccc(O)c(O)c2)oc2cc(O)ccc12`, it took 21700 nM to reach half-maximal inhibition (IC50). This IC50 is about 1.6-fold higher than that of the molecule before.

For `O=c1c(O)c(-c2ccc(O)c(O)c2)oc2ccccc12`, half-maximal inhibition (IC50) was put at 1800 nM.

Regarding `C[N+](C)(C)CCCOc1c(-c2ccc(O)c(O)c2)oc2ccccc2c1=O`, it took 1200 nM to reach half-maximal inhibition (IC50). This IC50 lies about 1.5-fold lower than the previous one.

`C[N+](C)(C)CCCCCCCCOc1c(-c2ccc(O)c(O)c2)oc2ccccc2c1=O` had an IC50 of 1000 nM.

Consider `C[N+](C)(C)CCCCCCOc1c(-c2ccc(O)c(O)c2)oc2ccccc2c1=O`, for which the half-inhibitory concentration (IC50) turned out to be 1400 nM.

In the case of `C[N+](C)(C)CCCOc1c(-c2ccc(O)c(O)c2)oc2cc(O)ccc2c1=O`, inhibition was half-maximal at 3800 nM (IC50).

`O=c1cc(-c2ccc(O)c(O)c2)oc2cc(O)ccc12` came in with an IC50 of 11000 nM.

Consider `COc1c(-c2ccc(O)c(O)c2)oc2ccccc2c1=O`, for which the IC50 came to 1300 nM.

Regarding `COc1c(-c2ccc(O)c(O)c2)oc2cc(O)ccc2c1=O`, the 50% inhibitory concentration (IC50) is 1600 nM.

In the case of `CN(C)CCCOc1c(-c2ccc(O)c(O)c2)oc2ccccc2c1=O`, the IC50 was found to be 1000 nM.

Tested on in the next assay: not listed separately
Briefly: Antioxidant activity was determined using trolox equivalent antioxidant capacity assay. Format: functional. Put shortly: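 ABTS (1.23 mg/mL) and ABAP (3.96 mg/mL) in 50 mM phosphate buffer pH 7.4 heated 70 °C for 20 min to generate ABTS radical. Test compound (stock in N2-purged DMSO:water 1:1; final DMSO ≤0.25%) incubated with ABTS•+ solution 5 min at 37 °C. Absorbance read at 734 nm. Trolox calibration 0–20 μM; TEAC = mM trolox equivalent to 1 mM compound.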
For `O=c1c(OCCO)c(-c2ccc(O)c(O)c2)oc2ccccc12`, the Activity worked out at 4.4 mM.

For the molecule `O=c1c(O)c(-c2ccc(O)c(O)c2)oc2cc(O)ccc12` [FISETIN], the Activity was 5.6 mM.

Turning to `C[N+](C)(C)CCCOc1ccc2c(=O)cc(-c3ccc(O)c(O)c3)oc2c1`, the Activity came to 1.9 mM.

In the case of `O=C(O)COc1c(-c2ccc(O)c(O)c2)oc2ccccc2c1=O`, the Activity came out at 7.6 mM.

Turning to `COc1ccc2c(=O)cc(-c3ccc(O)c(O)c3)oc2c1`, the Activity was found to be 3.3 mM.

Consider `O=c1cc(-c2ccc(O)c(O)c2)oc2cc(OCCO)ccc12`, for which the Activity is 4.3 mM.

Take `CN(C)CCCOc1ccc2c(=O)cc(-c3ccc(O)c(O)c3)oc2c1`: the Activity is 2.9 mM.

As to `O=c1c(O)c(-c2ccc(O)c(O)c2)oc2cc(OCCO)ccc12`, the Activity was 4.9 mM.

For the molecule `O=c1c(OCCO)c(-c2ccc(O)c(O)c2)oc2cc(O)ccc12`, the Activity was determined as 3.4 mM.

Regarding `O=c1c(O)c(-c2ccc(O)c(O)c2)oc2ccccc12`, the Activity worked out at 4.5 mM.

Turning to `C[N+](C)(C)CCCOc1c(-c2ccc(O)c(O)c2)oc2ccccc2c1=O`, the Activity worked out at 4.2 mM.

Consider `C[N+](C)(C)CCCCCCCCOc1c(-c2ccc(O)c(O)c2)oc2ccccc2c1=O`, for which the Activity came out at 3.3 mM.

On to `C[N+](C)(C)CCCCCCOc1c(-c2ccc(O)c(O)c2)oc2ccccc2c1=O`, for which the Activity came out at 4.3 mM.

On to `C[N+](C)(C)CCCOc1c(-c2ccc(O)c(O)c2)oc2cc(O)ccc2c1=O`, for which the Activity was 5.1 mM.

As for `O=c1cc(-c2ccc(O)c(O)c2)oc2cc(O)ccc12`, the Activity came to 4.3 mM.

Take `COc1c(-c2ccc(O)c(O)c2)oc2ccccc2c1=O`: the Activity was determined as 4.4 mM.

For `COc1c(-c2ccc(O)c(O)c2)oc2cc(O)ccc2c1=O`, the Activity is 5.9 mM.

On to `CN(C)CCCOc1c(-c2ccc(O)c(O)c2)oc2ccccc2c1=O`, for which the Activity was 3.4 mM.
